NSD2 inh: NSD2 (human) methyltransferase inhibition | O96028 | NSD2 peptide methylation, AlphaScreen, 120 min | inhibition, % at 12.5 µM | 0.54% of 310,000 active | AID 743445; in the data active means inhibition above about 50%
MBD2 DNA inh: MBD2-methylated oligo binding inhibition | 0.31% of 370,000 active | inhibition, % at 4.4 µM | TR-FRET, MBD2 binding to methylated oligonucleotide; in the data active means inhibition above about 13%
Casp6 inh: inhibitors of human caspase-6; inhibition, % at 12.5 µM; P55212; purified caspase-6, Z-VEID-R110 cleavage fluorescence; AID 686996; 0.53% of 350,000 active;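 active means mean inhibition across replicates at least about 35%, with every replicate also reaching that limit, limit read from the data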;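 further: 0% = median of neutral control wells and 100% = no fluorescence left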
UHRF1 binding: human UHRF1 methylated DNA binding inhibitors; Q96T88; UHRF1 binding to methylated oligo, TR-FRET; inhibition, % at 4.4 µM; 0.75% of 370,000 active; AID 687016; in the data active means inhibition above about 21%;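 further: UHRF1 SRA domain binding a hemimethylated CpG hairpin DNA probe; 0% = median of test compound wells and 100% = reference inhibitor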
Target sequence (Q96T88 whole entry, looked up, the tested form may be a part): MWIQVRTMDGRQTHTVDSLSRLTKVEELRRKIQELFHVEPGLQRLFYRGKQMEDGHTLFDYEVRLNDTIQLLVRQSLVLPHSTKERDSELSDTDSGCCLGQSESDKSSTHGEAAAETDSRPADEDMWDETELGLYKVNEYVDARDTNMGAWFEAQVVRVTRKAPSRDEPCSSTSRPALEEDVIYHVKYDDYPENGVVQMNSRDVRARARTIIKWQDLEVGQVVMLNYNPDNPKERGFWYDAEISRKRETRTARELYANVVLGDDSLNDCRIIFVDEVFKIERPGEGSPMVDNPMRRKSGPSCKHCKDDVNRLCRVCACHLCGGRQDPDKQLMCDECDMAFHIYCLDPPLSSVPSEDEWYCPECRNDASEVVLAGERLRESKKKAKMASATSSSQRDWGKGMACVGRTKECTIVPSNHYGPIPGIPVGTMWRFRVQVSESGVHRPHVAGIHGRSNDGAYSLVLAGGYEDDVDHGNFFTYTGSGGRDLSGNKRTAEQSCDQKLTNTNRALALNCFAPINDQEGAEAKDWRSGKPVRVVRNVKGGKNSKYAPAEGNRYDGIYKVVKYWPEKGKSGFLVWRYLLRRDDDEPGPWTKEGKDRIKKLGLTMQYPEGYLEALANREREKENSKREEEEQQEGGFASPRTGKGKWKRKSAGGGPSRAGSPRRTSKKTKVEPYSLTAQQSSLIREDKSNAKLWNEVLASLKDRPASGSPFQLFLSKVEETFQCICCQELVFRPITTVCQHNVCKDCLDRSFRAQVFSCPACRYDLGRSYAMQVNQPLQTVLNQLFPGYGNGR
LEDGF integ inh: blocks HIV-1 LEDGF/p75-dependent DNA integration; 0.64% of 370,000 active; inhibition, % at 3.7 µM; TR-FRET IN-LEDGF/p75 DNA integration, Eu/Cy5;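 active means inhibition above the screen-wide mean plus 3 SD, cut at about 13% in these data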;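 further: signal is the Cy5 over europium emission ratio at 671 and 618 nm; 0% = plate median of compound wells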
TDP2 absorb: TDP2 (human) inhibition, absorbance primary screen | recombinant TDP2, T5PNP hydrolysis, p-nitrophenol absorbance 415 nm | 0.34% of 370,000 active | inhibition, % at 12.8 µM | O95551;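 active means inhibition above the mean of all tested compounds plus 3 SD, set per campaign, cut at about 25% in these data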;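 further: 0% = DMSO with enzyme and 100% = buffer with substrate but no TDP2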
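Assay system: recombinant human TDP2 / Reagent: T5PNP substrate at 5 mM, a TopII-DNA adduct mimic / Measured by: epi absorbance from released p-nitrophenol / Evaluation: % inhibition relative to enzyme-containing and enzyme-free wells / Control set: enzyme-free and DMSO wells / Replicates: each compound tested once, singlicate / Schedule: enzyme reaction with compound for 2 h at 37 °C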
* marks the source's active call; other numbers are inactive results; x = no result shown; + = active, no number. Compounds with a hit are over-represented: about 1.9% of the library has one in this group of screens.

SMILES	NSD2 inh	MBD2 DNA inh	Casp6 inh	UHRF1 binding	LEDGF integ inh	TDP2 absorb
CN(c1ccccc1)S(=O)(=O)c1cccc(C(=O)OCC(=O)Nc2ccc(C(N)=O)cc2)c1	6	7	40*	6	4	-9
COC(=O)[C@@H]1[C@@H](CO)[C@@H]2Cn3c(cccc3=O)[C@@H]2N1CC1CCOCC1	x	x	74*	x	x	x
CCCNC(=O)Cc1ccc(N)cc1	x	x	-1	x	x	x
O=C(O)CCCN1C(=O)/C(=C\c2ccc(-c3nc4ccccc4s3)o2)SC1=S	14	-3	43*	8	0	0
Nc1cccnc1Oc1ccc(F)cc1	38	-2	52*	-3	3	-10
COc1cccc(NC(=O)C[C@H]2CC[C@H]3[C@@H](COc4ccc(NC(=O)C5CCCC5)cc4C(=O)N3C)O2)c1	x	x	0	x	x	x
O=C(NC(=C(Cl)Cl)S(=O)(=O)c1ccc(Cl)cc1)c1ccccc1	5	5	39*	0	-3	-3
Cc1cc(C(=O)N/N=C/c2cccc(OC(=O)c3cccc(Br)c3)c2)n[nH]1	16	-3	-4	-1	0	4
Cc1ccc2c(c1)c1c(n2CC(O)CNC2CCCCC2)CCCC1 (stereo not drawn)	x	-2	49*	5	7	1
Cc1ccc(NC(=O)CN2C(=O)S/C(=C\c3ccc(C(=O)O)cc3)C2=O)cc1	-1	9	43*	2	0	9
CCOC(=O)c1cc(NC(=O)Cc2ccc(S(=O)(=O)N3CCOCC3)s2)cc(C(=O)OCC)c1	0	9	-2	26*	2	-4
CC1CCc2c(c3ccccc3n2C(=O)CCl)C1 (stereo not drawn)	-1	4	96*	3	0	14
Oc1cccc2cnccc12	-1	-9	1	-1	-2	3
COc1cc(C(=O)NC(CCSC)C(=O)OCc2cc([N+](=O)[O-])cc3c2OCOC3)cc(OC)c1OC (stereo not drawn)	2	6	36*	3	1	5
Cc1ccc(-c2cc(C(=O)NCc3ccco3)c3ccccc3n2)o1	0	5	x	8	15*	12
O=C(NCC1CCCO1)C1CCN(C2CCN(C(=O)CC3CCCC3)CC2)CC1 (stereo not drawn)	-3	-6	-5	2	-2	-5
CCC(=O)Nc1ccc2c(c1)C(=O)N(C)[C@@H]1CC[C@H](CC(=O)NCc3ccc(OC)cc3)O[C@H]1CO2	x	x	4	x	x	x
COc1ccccc1Cc1c(C(C)(C)C)nc2c3ccccc3ccn12	x	6	9	23*	2	1
O=C(Cn1c(-c2ccccc2Cl)nc2ccccc21)Nc1cccc(Cl)c1	-3	0	-1	-1	3	-1
CC(C)NC(=O)Nc1ccc2c(c1)C(=O)N([C@@H](C)CO)C[C@H](C)[C@H](CN(C)C(=O)Nc1ccccc1)OCCCC[C@@H](C)O2	x	x	-4	x	x	x
COc1ccc2nc(NC(=O)c3ccccc3C(=O)O)sc2c1	0	-1	4	-3	-1	6
Cc1ccc(C)c(S(=O)(=O)/N=C2\C=C(NS(=O)(=O)c3ccccc3)C(=O)c3ccccc32)c1	97*	-12	25	-7	9	18
CC(C)C[C@@H](CNCC(=O)[C@H](Cc1c[nH]c2ccccc12)NC(=O)c1[nH]cnc1C(=O)N[C@@H](C)CN)NC(=O)c1nc[nH]c1C(=O)N[C@@H](Cc1ccccc1)C(=O)O	x	12	12	21*	-1	16
CC(C)C[C@H](NC(=O)N1CCn2c1nc1ccccc12)C(=O)NCCc1ccccc1	-3	2	2	52*	1	3
COc1ccc(NC(=O)C2(C)CCN2Cc2ccc(SC)cc2)cc1OC (stereo not drawn)	4	1	0	0	-3	-10
SMILES	NSD2 inh	MBD2 DNA inh	Casp6 inh	UHRF1 binding	LEDGF integ inh	TDP2 absorb
COc1ccc(Nc2cccccc2=O)cc1	9	-2	x	0	-3	-9
CC1(c2nnnn2-c2ccc3c(c2)OCCO3)CCC(=O)N1CCCN1CCOCC1 (stereo not drawn)	x	3	4	1	-2	3
CC(Sc1ccccc1)C(=O)Nc1cccc(N(C)S(C)(=O)=O)c1 (stereo not drawn)	-1	-5	x	23*	-1	-10
Cc1cc(-c2csc(NC(=O)c3ccc(C#N)cc3)n2)c(C)n1Cc1ccco1	x	22*	21	57*	68*	-4
CCOc1ccc2c(c1)[nH]c(=S)n2C	0	-1	2	39*	-1	13
C[C@H](CO)N1C[C@H](C)[C@@H](CN(C)C(=O)CC2CC2)Oc2cc(C#CCN(C)C)ccc2S1(=O)=O	x	x	-1	x	x	x
CN1CCN(c2ccc(S(=O)(=O)N3CCOCC3)cc2NC(=O)CC(C)(C)C)CC1	1	1	-2	61*	0	0
CCN(C(=O)COC(=O)c1cccc2ccccc12)c1c(N)n(Cc2ccccc2)c(=O)[nH]c1=O	0	-2	7	3	1	-9
CC(=O)OCC1=C(C(=O)O)N2C(=O)C(NC(=O)c3ccc(COc4cccc(Cl)c4Cl)o3)C2SC1 (stereo not drawn)	20	-2	55*	-2	1	20
CCOc1cc(NCCN2CCOCC2)c([N+](=O)[O-])cc1OCC	14	-22	1	24*	1	6
COc1ccc(C2(c3ccc(OC)cc3)NC(=O)N(CC(=O)Nc3ccc(C(N)=O)cc3)C2=O)cc1	-2	10	7	42*	5	8
CC(=O)Nc1ccc(O)c(-c2nc3ccccc3s2)c1	3	1	-3	39*	-5	-2
CCCc1nc2ccc(C(=O)OC)cn2c1Cc1ccccc1	x	11	2	25*	-4	4
O=C(Oc1cc2oc(=O)c3c(c2cc1Cl)CCCC3)c1ccco1	-1	12	x	24*	1	4
COc1ccccc1NS(=O)(=O)c1ccc(Cl)c(NC(=O)c2sc3cc(Cl)ccc3c2Cl)c1	2	2	0	0	-2	5
O=C(CN1CCC(NC(=O)NC2CCCC2)CC1)Nc1ccc2c(c1)OCCO2	2	8	x	2	-2	6
Cc1ccc(S(=O)(=O)N(C)C[C@H]2Oc3ccc(NC(=O)CCN4CCOCC4)cc3C(=O)N([C@H](C)CO)C[C@H]2C)cc1	x	x	1	x	x	x
CCN(C(=O)COC(=O)/C=C/c1ccc(F)cc1)C1CCCCC1	0	3	2	3	0	-8
COc1ccc(-c2nc3ccc(Br)cn3c2Cc2ccccc2C(F)(F)F)cc1OC	x	-1	-4	2	6	-7
COc1ccccc1C(=O)N1C[C@H]2[C@@H](c3ccccc31)[C@H](CO)N2C(=O)Nc1ccccc1	x	x	-3	x	x	x
COc1ccccc1OCc1ccc(C(=O)N(C)C)o1	-1	-2	x	1	1	-5
CO[C@H]1CN(C)C(=O)c2ccc(NC(=O)C3CC3)cc2OC[C@@H](C)N(CCC(F)(F)F)C[C@@H]1C	x	x	6	x	x	x
C[C@H](CO)N1C[C@H](C)[C@@H](CN(C)Cc2ccccc2)Oc2ccc(NS(=O)(=O)c3ccc(Cl)cc3)cc2C1=O	x	x	1	x	x	x
